Experimental findings from ChEMBL document CHEMBL1151323, “Use of on-flow LC/1H NMR for the study of an antioxidant fraction from Orophea enneandra and isolation of a polyacetylene, lignans, and a tocopherol derivative” (J Nat Prod, 1998) are described below.

A short description of assay [1]: DPPH radical scavenging activity at 10 ug by TLC autographic assay. The assay is classed as functional. In outline: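 TLC autography on silica gel 60 F254 plates developed in petroleum ether–EtOAc (1:2), dried, then sprayed with 0.2% DPPH in MeOH. Plates were read 30 min after spraying; active zones show as yellow spots on a purple background.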
Assay [2] is described as follows: Antioxidant activity against beta-carotene assessed as inhibition of bleaching at 10 ug. The assay is classed as functional. The method in brief:
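Silica gel 60 F254 TLC plates developed in petroleum ether–EtOAc (1:2), then dried and sprayed with 0.05% β-carotene in CHCl3. Plates were kept under UV 254 nm until the background discolored. Inhibition of bleaching was read on the plate.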

In assay [3] the test system is Cladosporium cucumerinum. Put plainly: Antifungal activity against Cladosporium cucumerinum at 40 ug. The assay is classed as functional, organism-based.
A short description of assay [4]: DPPH radical scavenging activity at 10 ug by TLC autographic assay. (DPPH is a stable violet radical that fades when it is reduced.)
Assay [5] deals with Cladosporium cucumerinum. Put plainly: Antifungal activity against Cladosporium cucumerinum at 20 ug. The assay is classed as functional, organism-based.
The subject of assay [6] is Cladosporium cucumerinum. Put plainly: Antifungal activity against Cladosporium cucumerinum at 10 ug. The assay is classed as functional, organism-based.

Calls of active or inactive are those of the source. The rule behind the calls is not given here.

As to `C/C(=C/CC/C(C)=C/CCC1(C)CCc2cc(O)cc(C)c2O1)C(=O)O` (centres undefined), the outcome (in assay [1]; in assay [2]; in the assay on Cladosporium cucumerinum [3]; in assay [4]) was Active.
Take `COc1ccc([C@H]2OC[C@@H]3[C@H]2CO[C@H]3c2ccc(OC)c(OC)c2)cc1OC`: the outcome (in assay [1]; in assay [2]; in the assay on Cladosporium cucumerinum [5]) was Active.
On to `COc1ccc([C@@H]2OC[C@@H]3[C@H]2CO[C@H]3c2ccc(OC)c(OC)c2)cc1OC`, for which the outcome (in assay [1]; in assay [2]; in the assay with Cladosporium cucumerinum [5]) was Active.
In the case of `Clc1ccc(COC(Cn2ccnc2)c2ccc(Cl)cc2Cl)c(Cl)c1` (centres undefined), the outcome with Cladosporium cucumerinum [6] was Active.
For `COc1cc([C@@H]2OC[C@@H]3[C@H]2CO[C@@H]3c2ccc(OC)c(OC)c2)ccc1O`, the result (in assay [1]; in assay [2]; with Cladosporium cucumerinum [5]) was Active.
